Experimental data: ChEMBL document CHEMBL1221233, “4''-O-(omega-Quinolylamino-alkylamino)propionyl derivatives of selected macrolides with the activity against the key erythromycin resistant respiratory pathogens” (2010)
≈ marks a conversion by molar mass, not a printed value.

Key:
Assay type in all cases: functional
[1] = tested on: Streptococcus pyogenes; test: Antibacterial activity against constitutive MLS resistance sStreptococcus pyogenes 166 GR-Micro by broth microdilution method
Procedure, shortened: (§1)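 MIC by CLSI broth microdilution. In the streptococcal medium, 5% horse serum replaced lysed blood. Compounds were tested as two-fold serial dilutions. Strains were first grown on Columbia agar with 5% sheep blood. The MIC was read as the lowest concentration inhibiting growth.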

[2] = tested on: Staphylococcus aureus; test: Antibacterial activity against inducible resistance to macrolide, licosamide and streptogramin Staphylococcus aureus 90256 by broth microdilution method
Procedure, shortened: (§2)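 Staphylococci were grown on Mueller-Hinton agar and then tested by CLSI-guideline broth microdilution against two-fold serial dilutions of compound. The result was recorded as the minimum inhibitory concentration.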

[3] = tested on: Haemophilus influenzae; test: Antibacterial activity against Haemophilus influenzae ATCC 49247 by broth microdilution method
Procedure, shortened: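 MIC by broth microdilution following CLSI guidelines, expressed in units of lg/mL. Twofold dilutions prepared in 96-well plates. H. influenzae grown on Mueller-Hinton chocolate agar before testing.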

[4] = tested on: Staphylococcus aureus; test: Antibacterial activity against efflux-mediated macrolide-resistance Staphylococcus aureus PK1 by broth microdilution method; procedure, shortened: as §2
[5] = tested on: Streptococcus pneumoniae; test: Antibacterial activity against constitutive MLS resistance Streptococcus pneumoniae 58 by broth microdilution method; procedure, shortened: as §1
[6] = tested on: Streptococcus pyogenes; test: Antibacterial activity against efflux-mediated macrolide-resistance Streptococcus pyogenes 2 Finland by broth microdilution method; procedure, shortened: as §1
[7] = tested on: Streptococcus pneumoniae; test: Antibacterial activity against inducible resistance to macrolide and constitutive resistance to lincosamide Streptococcus pneumoniae 134 GR M by broth microdilution method; procedure, shortened: as §1
[8] = tested on: Streptococcus pneumoniae; test: Antibacterial activity against efflux-mediated macrolide-resistance Streptococcus pneumoniae Ci137 by broth microdilution method; procedure, shortened: as §1

SMILES | MIC [1] | MIC [2] | MIC [3] | MIC [4] | MIC [5] | MIC [6] | MIC [7] | MIC [8]
CC[C@H]1OC(=O)[C@H](C)[C@@H](O[C@H]2C[C@@](C)(OC)[C@@H](OC(=O)CCNCCNc3ccc4c(=O)c(C(=O)O)cn(C)c4c3)[C@H](C)O2)[C@H](C)[C@@H](O[C@@H]2O[C@H](C)C[C@H](N(C)C)[C@H]2O)[C@](C)(O)C[C@@H](C)NC(=O)[C@H](C)[C@@H](O)[C@]1(C)O | 0.5 µg/mL (≈ 0.47 µM) | 32 µg/mL (≈ 30.1 µM) | 16 µg/mL (≈ 15 µM) | 4 µg/mL (≈ 3.76 µM) | 1 µg/mL (≈ 0.94 µM) | 2 µg/mL (≈ 1.88 µM) | 1 µg/mL (≈ 0.94 µM) | 1 µg/mL (≈ 0.94 µM)
CC[C@H]1OC(=O)[C@H](C)[C@@H](O[C@H]2C[C@@](C)(OC)[C@@H](OC(=O)CCNCCNc3ccc4c(=O)c(C(=O)O)cn(C)c4c3)[C@H](C)O2)[C@H](C)[C@@H](O[C@@H]2O[C@H](C)C[C@H](N(C)C)[C@H]2O)[C@](C)(O)C[C@@H](C)CN(C)[C@H](C)[C@@H](O)[C@]1(C)O | ≤ 0.125 µg/mL | 4 µg/mL (≈ 3.76 µM) | 8 µg/mL (≈ 7.52 µM) | 2 µg/mL (≈ 1.88 µM) | ≤ 0.125 µg/mL | ≤ 0.125 µg/mL | ≤ 0.125 µg/mL | ≤ 0.125 µg/mL
CC[C@H]1OC(=O)[C@H](C)[C@@H](O[C@H]2C[C@@](C)(OC)[C@@H](OC(=O)CCNCCCNc3cc4c(cc3F)c(=O)c(C(=O)O)cn4C3CC3)[C@H](C)O2)[C@H](C)[C@@H](O[C@@H]2O[C@H](C)C[C@H](N(C)C)[C@H]2O)[C@](C)(O)C[C@@H](C)C(=O)[C@H](C)[C@@H](O)[C@]1(C)O | 2 µg/mL (≈ 1.81 µM) | 64 µg/mL (≈ 57.8 µM) | 8 µg/mL (≈ 7.22 µM) | 1 µg/mL (≈ 0.903 µM) | 0.25 µg/mL (≈ 0.226 µM) | ≤ 0.125 µg/mL | 2 µg/mL (≈ 1.81 µM) | ≤ 0.125 µg/mL
CC[C@H]1OC(=O)[C@H](C)[C@@H](O[C@H]2C[C@@](C)(OC)[C@@H](OC(=O)CCNCCNc3cc4c(cc3F)c(=O)c(C(=O)O)cn4C3CC3)[C@H](C)O2)[C@H](C)[C@@H](O[C@@H]2O[C@H](C)C[C@H](N(C)C)[C@H]2O)[C@](C)(O)C[C@@H](C)CN(C)[C@H](C)[C@@H](O)[C@]1(C)O | 2 µg/mL (≈ 1.8 µM) | 0.5 µg/mL (≈ 0.451 µM) | 2 µg/mL (≈ 1.8 µM) | 0.5 µg/mL (≈ 0.451 µM) | 0.25 µg/mL (≈ 0.226 µM) | 1 µg/mL (≈ 0.902 µM) | 1 µg/mL (≈ 0.902 µM) | 0.25 µg/mL (≈ 0.226 µM)
CC[C@H]1OC(=O)[C@H](C)[C@@H](O[C@H]2C[C@@](C)(OC)[C@@H](OC(=O)CCN(C)CCNc3ccc4c(c3)c(=O)c(C(=O)O)cn4C3CC3)[C@H](C)O2)[C@H](C)[C@@H](O[C@@H]2O[C@H](C)C[C@H](N(C)C)[C@H]2O)[C@](C)(O)C[C@@H](C)CN(C)[C@H](C)[C@H]2OC(=O)O[C@@]21C | 0.5 µg/mL (≈ 0.442 µM) | 8 µg/mL (≈ 7.08 µM) | 4 µg/mL (≈ 3.54 µM) | 1 µg/mL (≈ 0.885 µM) | 1 µg/mL (≈ 0.885 µM) | ≤ 0.125 µg/mL | 1 µg/mL (≈ 0.885 µM) | ≤ 0.125 µg/mL
CC[C@H]1OC(=O)[C@H](C)[C@@H](O[C@H]2C[C@@](C)(OC)[C@@H](OC(=O)CCNCCNc3ccc4c(=O)c(C(=O)O)cn(C5CC5)c4c3)[C@H](C)O2)[C@H](C)[C@@H](O[C@@H]2O[C@H](C)C[C@H](N(C)C)[C@H]2O)[C@](C)(O)C[C@@H](C)C(=O)[C@H](C)[C@@H](O)[C@]1(C)O | ≤ 0.125 µg/mL | 8 µg/mL (≈ 7.44 µM) | 2 µg/mL (≈ 1.86 µM) | 8 µg/mL (≈ 7.44 µM) | ≤ 0.125 µg/mL | ≤ 0.125 µg/mL | ≤ 0.125 µg/mL | ≤ 0.125 µg/mL
CC[C@H]1OC(=O)[C@H](C)[C@@H](O[C@H]2C[C@@](C)(OC)[C@@H](OC(=O)CCNCCNc3ccc4c(c3)c(=O)c(C(=O)O)cn4C3CC3)[C@H](C)O2)[C@H](C)[C@@H](O[C@@H]2O[C@H](C)C[C@H](N(C)C)[C@H]2O)[C@](C)(O)C[C@@H](C)CN(C)[C@H](C)[C@@H](O)[C@]1(C)O | ≤ 0.125 µg/mL | 1 µg/mL (≈ 0.917 µM) | 4 µg/mL (≈ 3.67 µM) | 1 µg/mL (≈ 0.917 µM) | ≤ 0.125 µg/mL | ≤ 0.125 µg/mL | ≤ 0.125 µg/mL | ≤ 0.125 µg/mL
CC[C@H]1OC(=O)[C@H](C)[C@@H](O[C@H]2C[C@@](C)(OC)[C@@H](OC(=O)CCNCCCCNc3ccc4c(=O)c(C(=O)O)cn(C)c4c3)[C@H](C)O2)[C@H](C)[C@@H](O[C@@H]2O[C@H](C)C[C@H](N(C)C)[C@H]2O)[C@](C)(O)C[C@@H](C)CN(C)[C@H](C)[C@@H](O)[C@]1(C)O | 8 µg/mL (≈ 7.32 µM) | > 64 µg/mL | 16 µg/mL (≈ 14.6 µM) | 8 µg/mL (≈ 7.32 µM) | 32 µg/mL (≈ 29.3 µM) | 4 µg/mL (≈ 3.66 µM) | 32 µg/mL (≈ 29.3 µM) | 2 µg/mL (≈ 1.83 µM)
CC[C@H]1OC(=O)[C@H](C)[C@@H](O[C@H]2C[C@@](C)(OC)[C@@H](OC(=O)CCN(C)CCNc3cc4c(cc3F)c(=O)c(C(=O)O)cn4C3CC3)[C@H](C)O2)[C@H](C)[C@@H](O[C@@H]2O[C@H](C)C[C@H](N(C)C)[C@H]2O)[C@](C)(O)C[C@@H](C)CN(C)[C@H](C)[C@H]2OC(=O)O[C@@]21C | 16 µg/mL (≈ 13.9 µM) | 4 µg/mL (≈ 3.48 µM) | 8 µg/mL (≈ 6.97 µM) | 2 µg/mL (≈ 1.74 µM) | 1 µg/mL (≈ 0.871 µM) | ≤ 0.125 µg/mL | 2 µg/mL (≈ 1.74 µM) | ≤ 0.125 µg/mL
CC[C@H]1OC(=O)[C@H](C)[C@@H](O[C@H]2C[C@@](C)(OC)[C@@H](OC(=O)CCNCCNc3ccc4c(=O)c(C(=O)O)cn(C)c4c3)[C@H](C)O2)[C@H](C)[C@@H](O[C@@H]2O[C@H](C)C[C@H](N(C)C)[C@H]2O)[C@](C)(O)C[C@@H](C)C(=O)[C@H](C)[C@@H](O)[C@]1(C)O | ≤ 0.125 µg/mL | 4 µg/mL (≈ 3.81 µM) | 8 µg/mL (≈ 7.62 µM) | 1 µg/mL (≈ 0.953 µM) | ≤ 0.125 µg/mL | 1 µg/mL (≈ 0.953 µM) | ≤ 0.125 µg/mL | ≤ 0.125 µg/mL
CC[C@H]1OC(=O)[C@H](C)[C@@H](O[C@H]2C[C@@](C)(OC)[C@@H](OC(=O)CCNCCNc3cc4c(cc3F)c(=O)c(C(=O)O)cn4C3CC3)[C@H](C)O2)[C@H](C)[C@@H](O[C@@H]2O[C@H](C)C[C@H](N(C)C)[C@H]2O)[C@](C)(O)C[C@@H](C)C(=O)[C@H](C)[C@@H](O)[C@]1(C)O | 0.5 µg/mL (≈ 0.457 µM) | 4 µg/mL (≈ 3.66 µM) | 8 µg/mL (≈ 7.32 µM) | 0.5 µg/mL (≈ 0.457 µM) | ≤ 0.125 µg/mL | ≤ 0.125 µg/mL | 0.25 µg/mL (≈ 0.229 µM) | ≤ 0.125 µg/mL
CC[C@H]1OC(=O)[C@H](C)[C@@H](O[C@H]2C[C@@](C)(OC)[C@@H](OC(=O)CCN(C)CCNc3cc4c(cc3F)c(=O)c(C(=O)O)cn4C3CC3)[C@H](C)O2)[C@H](C)[C@@H](O[C@@H]2O[C@H](C)C[C@H](N(C)C)[C@H]2O)[C@](C)(O)C[C@@H](C)CN(C)[C@H](C)[C@@H](O)[C@]1(C)O | 2 µg/mL (≈ 1.78 µM) | 2 µg/mL (≈ 1.78 µM) | 4 µg/mL (≈ 3.56 µM) | 1 µg/mL (≈ 0.891 µM) | 0.25 µg/mL (≈ 0.223 µM) | ≤ 0.125 µg/mL | 0.25 µg/mL (≈ 0.223 µM) | ≤ 0.125 µg/mL
CC[C@H]1OC(=O)[C@H](C)[C@@H](O[C@H]2C[C@@](C)(OC)[C@@H](OC(=O)CCNCCNc3ccc4c(c3)c(=O)c(C(=O)O)cn4C3CC3)[C@H](C)O2)[C@H](C)[C@@H](O[C@@H]2O[C@H](C)C[C@H](N(C)C)[C@H]2O)[C@](C)(O)C[C@@H](C)C(=O)[C@H](C)[C@@H](O)[C@]1(C)O | ≤ 0.125 µg/mL | 4 µg/mL (≈ 3.72 µM) | 1 µg/mL (≈ 0.93 µM) | 8 µg/mL (≈ 7.44 µM) | ≤ 0.125 µg/mL | ≤ 0.125 µg/mL | ≤ 0.125 µg/mL | ≤ 0.125 µg/mL
CC[C@H]1OC(=O)[C@H](C)[C@@H](O[C@H]2C[C@@](C)(OC)[C@@H](OC(=O)CCNCCNc3cc4c(=O)c(C(=O)OC)cn(C5CC5)c4cc3Cl)[C@H](C)O2)[C@H](C)[C@@H](O[C@@H]2O[C@H](C)C[C@H](N(C)C)[C@H]2O)[C@](C)(O)C[C@@H](C)C(=O)[C@H](C)[C@@H](O)[C@]1(C)O | 0.125 µg/mL (≈ 0.111 µM) | > 64 µg/mL | 2 µg/mL (≈ 1.78 µM) | 16 µg/mL (≈ 14.2 µM) | ≤ 0.125 µg/mL | ≤ 0.125 µg/mL | ≤ 0.125 µg/mL | ≤ 0.125 µg/mL
